Measured values taken from ChEMBL document CHEMBL3421562, “Bioactive prenylated xanthones from the young fruits and flowers of Garcinia cowa” (J Nat Prod, 2015).
Converted amounts (≈) assume the structure as drawn.

Experiments:
[1] = system: Escherichia coli; experiment: Antibacterial activity against Escherichia coli TISTR 780 by 2-fold serial dilution method; type: functional
[2] = system: Staphylococcus aureus; experiment: Antibacterial activity against Staphylococcus aureus TISTR 1466 by 2-fold serial dilution method; type: functional
[3] = system: Pseudomonas aeruginosa; experiment: Antibacterial activity against Pseudomonas aeruginosa TISTR 884 by 2-fold serial dilution method; type: functional
[4] = system: Bacillus cereus; experiment: Antibacterial activity against Bacillus cereus TISTR 688 by 2-fold serial dilution method; type: functional
[5] = system: Salmonella typhimurium; experiment: Antibacterial activity against Salmonella typhimurium TISTR 292 by 2-fold serial dilution method; type: functional, Salmonella enterica subsp. enterica serovar Typhimurium
[6] = system: Bacillus subtilis; experiment: Antibacterial activity against Bacillus subtilis TISTR 008 by 2-fold serial dilution method; type: functional
[7] = system: Saccharomyces cerevisiae; experiment: Inhibition of Saccharomyces cerevisiae alpha-glucosidase using p-nitrophenyl alpha-D-glucoside as substrate at 100 uM preincubated for 0.5 hrs followed by substrate addition measured after 1 hr by colorimetric method relative to control
Procedure, shortened: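 Test compound at 100 μM; enzyme (0.4 U/mL) preincubated with compound 0.5 h at 37 °C in 50 mM K2HPO4−KH2PO4 buffer, 10% DMSO final; reaction started with p-nitrophenyl α-D-glucoside (3 mM), 1 h at 37 °C; stopped with 0.1 M Na2CO3; absorbance read at 405 nm; percent inhibition.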

[8] = Inhibition of Saccharomyces cerevisiae alpha-glucosidase using p-nitrophenyl alpha-D-glucoside as substrate preincubated for 0.5 hrs followed by substrate addition measured after 1 hr by colorimetric method
Procedure, shortened: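 Enzyme (0.4 U/mL) and compound preincubated 0.5 h at 37 °C in 50 mM K2HPO4−KH2PO4 buffer, final DMSO 10%; p-nitrophenyl α-D-glucoside (3 mM) added, further 1 h at 37 °C; terminated with 0.1 M Na2CO3, A405 read immediately as relative hydrolysis rate; IC50 determined; acarbose positive control.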

COc1cc2oc3cc(O)c4c(c3c(=O)c2c(O)c1CC=C(C)C)CCC(C)(C)O4
MIC [1]: > 128 µg/mL
MIC [2]: 128 µg/mL (≈ 312 µM)
MIC [3]: > 128 µg/mL
MIC [4]: 128 µg/mL (≈ 312 µM)
MIC ([5]; Salmonella enterica): 128 µg/mL (≈ 312 µM)

CC(C)=CCCC1(C)C=Cc2c(c(O)cc3oc4cc5c(c(O)c4c(=O)c23)C=CC(C)(C)O5)O1 (stereo not drawn)
MIC [1]: > 128 µg/mL
MIC [2]: > 128 µg/mL
MIC [3]: 128 µg/mL (≈ 278 µM)
MIC [4]: 64 µg/mL (≈ 139 µM)
MIC ([5]; Salmonella enterica): 64 µg/mL (≈ 139 µM)
MIC [6]: 128 µg/mL (≈ 278 µM)

COc1c(O)cc2oc3cc4c(c(O)c3c(=O)c2c1CC=C(C)C)C=CC(C)(C)O4 [MANGOSTANIN]
MIC [1]: > 128 µg/mL
MIC [2]: 64 µg/mL (≈ 157 µM)
MIC [3]: 128 µg/mL (≈ 313 µM)
inhibition [7]: 70.1%
MIC [4]: 4 µg/mL (≈ 9.79 µM)
MIC ([5]; Salmonella enterica): 128 µg/mL (≈ 313 µM)
IC50 [8]: 34.6 µM
MIC [6]: 8 µg/mL (≈ 19.6 µM)

CC(C)=CCC/C(C)=C/CC1(CC=C(C)C)C(=O)C(O)=Cc2oc3cc(O)cc(O)c3c(=O)c21 (stereo not drawn) [GARCINIANONE A]
MIC [1]: 64 µg/mL (≈ 138 µM)
MIC [2]: 64 µg/mL (≈ 138 µM)
MIC [3]: 128 µg/mL (≈ 276 µM)
inhibition [7]: 66.7%
MIC [4]: 4 µg/mL (≈ 8.61 µM)
MIC ([5]; Salmonella enterica): 64 µg/mL (≈ 138 µM)
IC50 [8]: 34 µM
MIC [6]: 2 µg/mL (≈ 4.31 µM)

CC(C)=CCC/C(C)=C\CC1(CC=C(C)C)C(=O)C(O)=Cc2oc3cc(O)cc(O)c3c(=O)c21 (stereo not drawn) [GARCINIANONE B]
MIC [1]: 64 µg/mL (≈ 138 µM)
MIC [2]: 64 µg/mL (≈ 138 µM)
MIC [3]: 128 µg/mL (≈ 276 µM)
inhibition [7]: 69.1%
MIC [4]: 2 µg/mL (≈ 4.31 µM)
MIC ([5]; Salmonella enterica): 64 µg/mL (≈ 138 µM)
IC50 [8]: 11.7 µM
MIC [6]: 2 µg/mL (≈ 4.31 µM)

COc1c(O)cc2oc3cc(O)c(CC=C(C)C)c(O)c3c(=O)c2c1CC=C(C)C [MANGOSTIN]
MIC [1]: 64 µg/mL (≈ 156 µM)
MIC [2]: 64 µg/mL (≈ 156 µM)
MIC [3]: 128 µg/mL (≈ 312 µM)
inhibition [7]: 72%
MIC [4]: 8 µg/mL (≈ 19.5 µM)
MIC ([5]; Salmonella enterica): 64 µg/mL (≈ 156 µM)
IC50 [8]: 7.8 µM
MIC [6]: 8 µg/mL (≈ 19.5 µM)

COc1c(O)cc2oc3cc4c(c(O)c3c(=O)c2c1C/C=C(\C)CCC=C(C)C)C=CC(C)(C)O4
MIC [1]: 64 µg/mL (≈ 134 µM)
MIC [2]: 128 µg/mL (≈ 269 µM)
MIC [3]: 128 µg/mL (≈ 269 µM)
inhibition [7]: 71.7%
MIC [4]: 64 µg/mL (≈ 134 µM)
MIC ([5]; Salmonella enterica): 128 µg/mL (≈ 269 µM)
IC50 [8]: 18.6 µM
MIC [6]: 64 µg/mL (≈ 134 µM)

COc1cc2c(=O)c3c(O)c4c(cc3oc2cc1O)OC(C)(CCC=C(C)C)C=C4 (stereo not drawn)
MIC [1]: > 128 µg/mL
MIC [2]: > 128 µg/mL
MIC [3]: 128 µg/mL (≈ 313 µM)
MIC [4]: 32 µg/mL (≈ 78.3 µM)
MIC ([5]; Salmonella enterica): 128 µg/mL (≈ 313 µM)
MIC [6]: 64 µg/mL (≈ 157 µM)

COc1cc2oc3cc4c(c(O)c3c(=O)c2c(CC=C(C)C)c1OC)C=CC(C)(C)O4
MIC [1]: > 128 µg/mL
MIC [2]: > 128 µg/mL
MIC [3]: 128 µg/mL (≈ 303 µM)
inhibition [7]: 62.2%
MIC [4]: 128 µg/mL (≈ 303 µM)
MIC ([5]; Salmonella enterica): 64 µg/mL (≈ 151 µM)
IC50 [8]: 26.2 µM
MIC [6]: 128 µg/mL (≈ 303 µM)

CC(C)=CCC/C(C)=C/CC1(C/C=C(\C)CCC=C(C)C)C(=O)C(O)=Cc2oc3cc(O)cc(O)c3c(=O)c21 (stereo not drawn)
MIC [1]: > 128 µg/mL
MIC [2]: > 128 µg/mL
MIC [3]: 128 µg/mL (≈ 240 µM)
inhibition [7]: 62.9%
MIC [4]: 8 µg/mL (≈ 15 µM)
MIC ([5]; Salmonella enterica): 64 µg/mL (≈ 120 µM)
IC50 [8]: 36.4 µM
MIC [6]: 8 µg/mL (≈ 15 µM)

COc1c(O)c(CC=C(C)C)c2oc3cc(O)c(CC=C(C)C)c(O)c3c(=O)c2c1CC=C(C)C
MIC [1]: > 128 µg/mL
MIC [2]: > 128 µg/mL
MIC [3]: 128 µg/mL (≈ 267 µM)
MIC [4]: 32 µg/mL (≈ 66.9 µM)
MIC ([5]; Salmonella enterica): 128 µg/mL (≈ 267 µM)
MIC [6]: 32 µg/mL (≈ 66.9 µM)

GENTAMICIN
MIC [1]: 0.25 µg/mL
MIC [3]: 2 µg/mL
MIC ([5]; Salmonella enterica subsp. enterica serovar Typhimurium): 0.125 µg/mL

CC(C)=CCC/C(C)=C\CC1(C/C=C(\C)CCC=C(C)C)C(=O)C(O)=Cc2oc3cc(O)cc(O)c3c(=O)c21 (stereo not drawn)
MIC [1]: 64 µg/mL (≈ 120 µM)
MIC [2]: 64 µg/mL (≈ 120 µM)
MIC [3]: 128 µg/mL (≈ 240 µM)
inhibition [7]: 75.8%
MIC [4]: 8 µg/mL (≈ 15 µM)
MIC ([5]; Salmonella enterica): 64 µg/mL (≈ 120 µM)
IC50 [8]: 55.3 µM
MIC [6]: 8 µg/mL (≈ 15 µM)

C[C@H]1O[C@H](O[C@H]2[C@H](O)[C@@H](O)[C@@H](O[C@H]3[C@H](O)[C@@H](O)C(O)O[C@@H]3CO)O[C@@H]2CO)[C@H](O)[C@@H](O)[C@@H]1N[C@H]1C=C(CO)[C@@H](O)[C@H](O)[C@H]1O (stereo partly drawn) [ACARBOSE]
IC50 [8]: 8 µM

COc1c(O)cc2oc3cc(O)cc(O)c3c(=O)c2c1C/C=C(\C)CCC=C(C)C [RUBRAXANTHONE]
MIC [1]: 64 µg/mL (≈ 156 µM)
MIC [2]: > 128 µg/mL
MIC [3]: 64 µg/mL (≈ 156 µM)
inhibition [7]: 71.2%
MIC [4]: 4 µg/mL (≈ 9.75 µM)
MIC ([5]; Salmonella enterica): 64 µg/mL (≈ 156 µM)
IC50 [8]: 23.4 µM
MIC [6]: 2 µg/mL (≈ 4.87 µM)

COc1cc2oc3cc(OC)c(OC)c(CC=C(C)C)c3c(=O)c2c(O)c1CC=C(C)C
MIC [1]: 64 µg/mL (≈ 146 µM)
MIC [2]: 128 µg/mL (≈ 292 µM)
MIC [3]: 128 µg/mL (≈ 292 µM)
inhibition [7]: 53.8%
MIC [4]: > 128 µg/mL
MIC ([5]; Salmonella enterica): 128 µg/mL (≈ 292 µM)
MIC [6]: 128 µg/mL (≈ 292 µM)

COc1cc2oc3cc4c(c(O)c3c(=O)c2c(CC=C(C)C)c1O)C=CC(C)(C)O4
MIC [1]: > 128 µg/mL
MIC [2]: > 128 µg/mL
MIC [3]: 128 µg/mL (≈ 313 µM)
MIC [4]: 128 µg/mL (≈ 313 µM)
MIC ([5]; Salmonella enterica): 128 µg/mL (≈ 313 µM)
MIC [6]: 128 µg/mL (≈ 313 µM)

CN[C@H](CC(C)C)C(=O)N[C@H]1C(=O)N[C@@H](CC(N)=O)C(=O)N[C@H]2C(=O)N[C@H]3C(=O)N[C@H](C(=O)N[C@H](C(=O)O)c4cc(O)cc(O)c4-c4cc3ccc4O)[C@H](O)c3ccc(c(Cl)c3)Oc3cc2cc(c3O[C@@H]2O[C@H](CO)[C@@H](O)[C@H](O)[C@H]2O[C@H]2C[C@](C)(N)[C@H](O)[C@H](C)O2)Oc2ccc(cc2Cl)[C@H]1O [VANCOMYCIN]
MIC [2]: 0.25 µg/mL (≈ 0.173 µM)
MIC [4]: 0.25 µg/mL (≈ 0.173 µM)
MIC [6]: 0.25 µg/mL (≈ 0.173 µM)

COc1cc2c(=O)c3c(O)c(C/C=C(\C)CCC=C(C)C)c(O)cc3oc2cc1O [COWAXANTHONE]
MIC [1]: > 128 µg/mL
MIC [2]: > 128 µg/mL
MIC [3]: 128 µg/mL (≈ 312 µM)
MIC [4]: 64 µg/mL (≈ 156 µM)
MIC ([5]; Salmonella enterica): 128 µg/mL (≈ 312 µM)
MIC [6]: 64 µg/mL (≈ 156 µM)

COc1cc2oc3cc(OC)c(CC=C(C)C)c(O)c3c(=O)c2c(CC=C(C)C)c1O
MIC [1]: > 128 µg/mL
MIC [2]: > 128 µg/mL
MIC [3]: 128 µg/mL (≈ 302 µM)
inhibition [7]: 56.4%
MIC [4]: 128 µg/mL (≈ 302 µM)
MIC ([5]; Salmonella enterica): 128 µg/mL (≈ 302 µM)
MIC [6]: 128 µg/mL (≈ 302 µM)

COc1cc2oc3cc(O)c(OC)c(CC=C(C)C)c3c(=O)c2c(O)c1CC=C(C)C
MIC [1]: > 128 µg/mL
MIC [2]: > 128 µg/mL
MIC [3]: 128 µg/mL (≈ 302 µM)
inhibition [7]: 73.1%
MIC [4]: 16 µg/mL (≈ 37.7 µM)
MIC ([5]; Salmonella enterica): 128 µg/mL (≈ 302 µM)
IC50 [8]: 8.7 µM
MIC [6]: 4 µg/mL (≈ 9.42 µM)

COc1cc2oc3cc(O)c4c(c3c(=O)c2c(O)c1CC=C(C)C)C=CC(C)(C)O4
MIC [1]: > 128 µg/mL
MIC [2]: 128 µg/mL (≈ 313 µM)
MIC [3]: 128 µg/mL (≈ 313 µM)
inhibition [7]: 50.8%
MIC [4]: 128 µg/mL (≈ 313 µM)
MIC ([5]; Salmonella enterica): 128 µg/mL (≈ 313 µM)
MIC [6]: 128 µg/mL (≈ 313 µM)
